Laboratory results: ChEMBL document CHEMBL1139437, “Design, synthesis, and preliminary pharmacological evaluation of 4-aminopiperidine derivatives as N-type calcium channel blockers active on pain and neuropathic pain” (J Med Chem, 2004)

Assays:
Mus musculus [1] = experiment: Analgesic activity was evaluated in mouse hotplate test; expressed as licking latency after 30 min of treatment at a dose of 25 ug intracerebroventricularly; type: functional
In short: (§1)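 Male Swiss albino mice (23-30 g); icv injection of 5 μL (saline or H2O/DMSO 2:1) under brief anaesthesia. Paw-licking latency (s) on hot plate read before injection and every 15 min up to 60 min. Mice with pretest latency below 12 or over 18 s excluded; cutoff 45 s. Statistics against saline- or vehicle-treated controls.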

Mus musculus [2] = experiment: Analgesic activity was evaluated in mouse hotplate test; expressed as licking latency after 45 min of treatment at a dose of 25 ug intracerebroventricularly; type: functional; in short: as §1
Mus musculus [3] = species: Mus musculus; experiment: Percentage analgesic efficacy when compared to morphine; type: functional; set-up: concentration or dose not given beside the values
In short: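 Male Swiss albino mice, hot-plate test, paw-licking latency; pretest 12–18 s required, cutoff 45 s. Icv injection of 5 μL under brief anaesthesia, in saline or H2O/DMSO 2:1, at maximal soluble dose. Latency read before and every 15 min after dosing. Efficacy = (peak latency − pretest) as % of the same value for morphine 10 μg/mouse icv; non-significant effects scored 0.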

Mus musculus [4] = experiment: Analgesic activity was evaluated in mouse hotplate test; expressed as licking latency after 15 min of treatment at a dose of 25 ug intracerebroventricularly; type: functional; in short: as §1
Mus musculus [5] = experiment: Analgesic activity was evaluated in mouse hotplate test; expressed as licking latency after 15 min of treatment at a dose of 10 ug intracerebroventricularly; type: functional; in short: as §1
Mus musculus [6] = experiment: Analgesic activity was evaluated in mouse hotplate test; expressed as licking latency after 30 min of treatment at a dose of 10 ug intracerebroventricularly; type: functional; in short: as §1
Mus musculus [7] = experiment: Analgesic activity was evaluated in mouse hotplate test; expressed as licking latency after 45 min of treatment at a dose of 10 ug intracerebroventricularly; type: functional; in short: as §1
Rattus norvegicus [8] = experiment: Antihyperalgesic activity was evaluated in rat (sn) paw pressure test after 30 min at a dose of 30 ug intracerebroventricularly
Rattus norvegicus [9] = experiment: Antihyperalgesic activity was evaluated in rat (dx) paw pressure test after 30 min at a dose of 30 ug intracerebroventricularly
Mus musculus [10] = experiment: Analgesic activity was evaluated in mouse hotplate test; expressed as licking latency after 45 min of treatment at a dose of 30 ug intracerebroventricularly; type: functional; in short: as §1
Rattus norvegicus [11] = experiment: Antihyperalgesic activity was evaluated in rat (sn) paw pressure test after 60 min at a dose of 30 ug intracerebroventricularly
Rattus norvegicus [12] = experiment: Antihyperalgesic activity was evaluated in rat (dx) paw pressure test after 45 min at a dose of 30 ug intracerebroventricularly
Rattus norvegicus [13] = experiment: Antihyperalgesic activity was evaluated in rat (sn) paw pressure test after 45 min at a dose of 30 ug intracerebroventricularly
[14] = biological target: Voltage-dependent N-type calcium channel subunit alpha-1B (Rattus norvegicus) (UniProt Q02294); experiment: In vitro antagonism of N-type calcium channels expressed in PC12 cells was determined as the increase in intracellular calcium influx
Rattus norvegicus [15] = experiment: Antihyperalgesic activity was evaluated in rat (dx) paw pressure test after 60 min at a dose of 30 ug intracerebroventricularly
Mus musculus [16] = experiment: Analgesic activity was evaluated in mouse hotplate test; expressed as licking latency after 30 min of treatment at a dose of 30 ug intracerebroventricularly; type: functional; in short: as §1
[17] = biological target: Voltage-dependent N-type calcium channel subunit alpha-1B (Rattus norvegicus) (UniProt Q02294); experiment: In vitro antagonism of N-type calcium channels expressed in PC12 cells was determined as the increase in intracellular calcium influx in the presence of 10 uM nifedipine
Mus musculus [18] = experiment: Analgesic activity was evaluated in mouse hotplate test; expressed as licking latency after 15 min of treatment at a dose of 30 ug intracerebroventricularly; type: functional; in short: as §1
Mus musculus [19] = experiment: Analgesic activity was evaluated in mouse hotplate test; expressed as licking latency after 30 min of treatment at a dose of 20 ug intracerebroventricularly; type: functional; in short: as §1
Mus musculus [20] = experiment: Analgesic activity was evaluated in mouse hotplate test; expressed as licking latency after 15 min of treatment at a dose of 20 ug intracerebroventricularly; type: functional; in short: as §1
Mus musculus [21] = experiment: Analgesic activity was evaluated in mouse hotplate test; expressed as licking latency after 45 min of treatment at a dose of 20 ug intracerebroventricularly; type: functional; in short: as §1
Mus musculus [22] = experiment: Analgesic activity was evaluated in mouse hotplate test; expressed as licking latency after 15 min of treatment at a dose of 15 ug intracerebroventricularly; type: functional; in short: as §1
Mus musculus [23] = experiment: Analgesic activity was evaluated in mouse hotplate test; expressed as licking latency after 30 min of treatment at a dose of 15 ug intracerebroventricularly; type: functional; in short: as §1
Mus musculus [24] = experiment: Analgesic activity was evaluated in mouse hotplate test; expressed as licking latency after 45 min of treatment at a dose of 15 ug intracerebroventricularly; type: functional; in short: as §1
Rattus norvegicus [25] = experiment: Antihyperalgesic activity was evaluated in rat (sn) paw pressure test after 60 min at a dose of 50 ug intracerebroventricularly
Rattus norvegicus [26] = experiment: Antihyperalgesic activity was evaluated in rat (dx) paw pressure test after 45 min at a dose of 50 ug intracerebroventricularly
Rattus norvegicus [27] = experiment: Antihyperalgesic activity was evaluated in rat (sn) paw pressure test after 45 min at a dose of 50 ug intracerebroventricularly
Mus musculus [28] = experiment: Analgesic activity was evaluated in mouse hotplate test; expressed as licking latency after 15 min of treatment at a dose of 40 ug intracerebroventricularly; type: functional; in short: as §1
Rattus norvegicus [29] = experiment: Antihyperalgesic activity was evaluated in rat (dx) paw pressure test after 60 min at a dose of 50 ug intracerebroventricularly
Mus musculus [30] = experiment: Analgesic activity was evaluated in mouse hotplate test; expressed as licking latency after 30 min of treatment at a dose of 40 ug intracerebroventricularly; type: functional; in short: as §1
Rattus norvegicus [31] = experiment: Antihyperalgesic activity was evaluated in rat (dx) paw pressure test after 30 min at a dose of 50 ug intracerebroventricularly
Mus musculus [32] = experiment: Analgesic activity was evaluated in mouse hotplate test; expressed as licking latency after 45 min of treatment at a dose of 40 ug intracerebroventricularly; type: functional; in short: as §1
Rattus norvegicus [33] = experiment: Antihyperalgesic activity was evaluated in rat (sn) paw pressure test after 30 min at a dose of 50 ug intracerebroventricularly
Mus musculus [34] = experiment: Analgesic activity was evaluated in mouse hotplate test; expressed as licking latency after 15 min of treatment at a dose of 50 ug intracerebroventricularly; type: functional; in short: as §1
Mus musculus [35] = experiment: Analgesic activity was evaluated in mouse hotplate test; expressed as licking latency after 45 min of treatment at a dose of 50 ug intracerebroventricularly; type: functional; in short: as §1
Mus musculus [36] = experiment: Analgesic activity was evaluated in mouse hotplate test; expressed as licking latency after 30 min of treatment at a dose of 50 ug intracerebroventricularly; type: functional; in short: as §1

Chain of Voltage-dependent N-type calcium channel subunit alpha-1B (Rattus norvegicus) (Q02294 whole entry, looked up): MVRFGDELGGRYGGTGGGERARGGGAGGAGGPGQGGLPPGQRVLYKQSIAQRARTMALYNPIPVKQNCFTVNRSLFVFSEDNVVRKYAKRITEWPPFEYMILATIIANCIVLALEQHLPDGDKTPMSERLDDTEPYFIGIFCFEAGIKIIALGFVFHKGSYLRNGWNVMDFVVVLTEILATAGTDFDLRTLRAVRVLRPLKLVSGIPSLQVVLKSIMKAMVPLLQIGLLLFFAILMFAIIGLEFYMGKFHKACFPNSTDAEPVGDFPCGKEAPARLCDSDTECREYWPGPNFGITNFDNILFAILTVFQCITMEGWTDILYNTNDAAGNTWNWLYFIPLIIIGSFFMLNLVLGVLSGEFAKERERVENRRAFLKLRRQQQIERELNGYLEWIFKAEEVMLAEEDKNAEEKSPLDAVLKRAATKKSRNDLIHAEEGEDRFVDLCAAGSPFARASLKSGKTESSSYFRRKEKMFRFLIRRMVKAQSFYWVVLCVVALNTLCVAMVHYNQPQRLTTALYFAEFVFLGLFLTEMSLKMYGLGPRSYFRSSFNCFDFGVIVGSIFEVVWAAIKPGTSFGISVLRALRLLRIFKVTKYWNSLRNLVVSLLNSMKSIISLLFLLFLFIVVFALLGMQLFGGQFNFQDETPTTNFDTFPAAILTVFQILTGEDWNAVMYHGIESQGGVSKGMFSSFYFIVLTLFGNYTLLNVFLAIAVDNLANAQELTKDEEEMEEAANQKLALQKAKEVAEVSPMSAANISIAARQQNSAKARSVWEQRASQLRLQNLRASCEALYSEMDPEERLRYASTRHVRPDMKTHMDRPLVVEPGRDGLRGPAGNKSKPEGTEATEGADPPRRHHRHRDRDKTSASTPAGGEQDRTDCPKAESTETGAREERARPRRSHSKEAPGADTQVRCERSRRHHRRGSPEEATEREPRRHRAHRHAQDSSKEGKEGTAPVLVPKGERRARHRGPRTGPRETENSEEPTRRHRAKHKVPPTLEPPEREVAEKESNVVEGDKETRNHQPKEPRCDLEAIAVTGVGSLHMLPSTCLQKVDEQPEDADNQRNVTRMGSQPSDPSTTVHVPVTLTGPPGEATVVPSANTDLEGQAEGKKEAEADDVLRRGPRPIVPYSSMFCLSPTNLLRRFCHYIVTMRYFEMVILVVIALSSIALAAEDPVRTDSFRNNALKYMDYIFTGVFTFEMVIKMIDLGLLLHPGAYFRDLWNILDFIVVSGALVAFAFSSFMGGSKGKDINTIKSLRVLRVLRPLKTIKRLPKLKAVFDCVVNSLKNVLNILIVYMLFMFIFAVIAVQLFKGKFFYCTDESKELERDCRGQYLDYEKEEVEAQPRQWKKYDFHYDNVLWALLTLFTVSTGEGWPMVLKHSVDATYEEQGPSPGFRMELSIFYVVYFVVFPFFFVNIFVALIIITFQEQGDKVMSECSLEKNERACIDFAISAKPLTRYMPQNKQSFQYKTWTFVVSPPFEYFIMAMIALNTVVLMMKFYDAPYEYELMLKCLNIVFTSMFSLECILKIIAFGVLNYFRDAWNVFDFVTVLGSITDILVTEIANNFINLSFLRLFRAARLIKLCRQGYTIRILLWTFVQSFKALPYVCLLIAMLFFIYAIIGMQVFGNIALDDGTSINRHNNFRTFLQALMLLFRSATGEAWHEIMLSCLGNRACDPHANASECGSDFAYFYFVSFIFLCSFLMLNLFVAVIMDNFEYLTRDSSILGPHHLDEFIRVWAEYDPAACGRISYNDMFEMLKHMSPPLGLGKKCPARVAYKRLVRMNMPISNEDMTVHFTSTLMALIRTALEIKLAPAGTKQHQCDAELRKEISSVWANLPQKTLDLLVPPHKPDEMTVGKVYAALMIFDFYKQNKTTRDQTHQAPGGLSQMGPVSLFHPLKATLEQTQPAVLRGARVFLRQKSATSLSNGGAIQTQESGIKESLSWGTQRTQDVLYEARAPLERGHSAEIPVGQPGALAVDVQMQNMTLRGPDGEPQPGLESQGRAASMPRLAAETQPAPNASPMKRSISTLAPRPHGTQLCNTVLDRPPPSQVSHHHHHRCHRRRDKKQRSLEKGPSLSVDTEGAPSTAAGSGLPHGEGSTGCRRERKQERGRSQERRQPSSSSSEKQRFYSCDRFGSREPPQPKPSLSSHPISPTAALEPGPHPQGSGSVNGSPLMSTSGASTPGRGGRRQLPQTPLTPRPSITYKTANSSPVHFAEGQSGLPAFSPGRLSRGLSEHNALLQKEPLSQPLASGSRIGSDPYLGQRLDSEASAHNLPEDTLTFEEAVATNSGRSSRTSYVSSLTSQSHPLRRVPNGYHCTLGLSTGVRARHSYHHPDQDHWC

CCCCN1CCC(NCCCC(C#N)(c2ccc(OC)c(OC)c2)C(C)C)CC1.Cl (stereo not drawn)
Latency (Mus musculus [1]): 21.6 s | Latency (Mus musculus [2]): 19 s | Efficacy (Mus musculus [3]): 47% | Latency (Mus musculus [4]): 20.5 s

COc1ccc(CCNC2CCN(CCCC(C#N)(c3ccc(OC)c(OC)c3)C(C)C)CC2)cc1OC.O=C(O)C(=O)O (stereo not drawn)
Efficacy (Mus musculus [3]): 0% | Latency (Mus musculus [5]): 17.2 s | Latency (Mus musculus [6]): 18.3 s | Latency (Mus musculus [7]): 17.6 s

COc1ccc(C(C#N)(CCCNC2CCN(CCOc3ccccc3)CC2)C(C)C)cc1OC.Cl (stereo not drawn)
Activity (Rattus norvegicus [8]): 57.3 g | Activity (Rattus norvegicus [9]): 33.4 g | Latency (Mus musculus [10]): 15.2 s | Activity (Rattus norvegicus [11]): 59.4 g | Activity (Rattus norvegicus [12]): 38.6 g | Efficacy (Mus musculus [3]): 59% | Activity (Rattus norvegicus [13]): 55.6 g | IC50 [14]: 3.8 µM | Activity (Rattus norvegicus [15]): 40.5 g | Latency (Mus musculus [16]): 16.5 s | IC50 [17]: 3.1 µM | Latency (Mus musculus [18]): 22.6 s

COc1ccc(C(C#N)(CCCNC2CCN(C/C=C/c3ccccc3)CC2)C(C)C)cc1OC.Cl (stereo not drawn)
Latency (Mus musculus [19]): 20.2 s | Latency (Mus musculus [20]): 24.3 s | Efficacy (Mus musculus [3]): 69% | Latency (Mus musculus [21]): 16.2 s

Cl.O=C(CCC(c1ccc(F)cc1)c1ccc(F)cc1)NC1CCN(CCO)CC1
Latency (Mus musculus [22]): 16.9 s | Efficacy (Mus musculus [3]): 0% | Latency (Mus musculus [23]): 16.8 s | Latency (Mus musculus [24]): 17.3 s

COc1ccc(CCNC2CCN(CCCC(C#N)(c3ccccc3)C(C)C)CC2)cc1OC.O=C(O)C(=O)O (stereo not drawn)
Efficacy (Mus musculus [3]): 0% | Latency (Mus musculus [5]): 16.6 s | Latency (Mus musculus [6]): 18.1 s | Latency (Mus musculus [7]): 17.5 s

COc1ccc(CCN2CCC(NCCCC(C#N)(c3ccc(OC)c(OC)c3)C(C)C)CC2)cc1OC.Cl (stereo not drawn)
Latency (Mus musculus [22]): 17.7 s | Efficacy (Mus musculus [3]): 0% | Latency (Mus musculus [23]): 18.3 s | Latency (Mus musculus [24]): 15.4 s

CC(C)CC(N)C(=O)NC1CCN(C(=O)CCC(c2ccc(F)cc2)c2ccc(F)cc2)CC1.Cl (stereo not drawn)
Activity (Rattus norvegicus [25]): 63.2 g | Activity (Rattus norvegicus [26]): 60.3 g | Activity (Rattus norvegicus [27]): 61.3 g | Latency (Mus musculus [28]): 23.2 s | Activity (Rattus norvegicus [29]): 55.8 g | Latency (Mus musculus [30]): 22.6 s | Activity (Rattus norvegicus [31]): 62.5 g | Efficacy (Mus musculus [3]): 71% | Latency (Mus musculus [32]): 16.6 s | Activity (Rattus norvegicus [33]): 55.9 g

COc1ccc(CCNC2CCN(C(=O)CCC(C#N)(c3ccc(OC)c(OC)c3)C(C)C)CC2)cc1OC.O=C(O)C(=O)O (stereo not drawn)
Efficacy (Mus musculus [3]): 0% | Latency (Mus musculus [5]): 16.5 s | Latency (Mus musculus [6]): 18.8 s | Latency (Mus musculus [7]): 17.3 s

COc1ccc(C(C#N)(CCC(=O)N2CCC(NCCOc3ccccc3)CC2)C(C)C)cc1OC.O=C(O)C(=O)O (stereo not drawn)
Efficacy (Mus musculus [3]): 0% | Latency (Mus musculus [5]): 15.7 s | Latency (Mus musculus [6]): 18.5 s | Latency (Mus musculus [7]): 13.8 s

O=C(CCC(c1ccc(F)cc1)c1ccc(F)cc1)NC1CCNCC1.O=C(O)C(=O)O
Latency (Mus musculus [19]): 16.7 s | Latency (Mus musculus [20]): 21.8 s | Efficacy (Mus musculus [3]): 64% | Latency (Mus musculus [21]): 17.1 s

CCCCNC1CCN(C(=O)CCC(C#N)(c2ccc(OC)c(OC)c2)C(C)C)CC1.Cl (stereo not drawn)
Activity (Rattus norvegicus [8]): 65 g | Activity (Rattus norvegicus [9]): 28.4 g | Latency (Mus musculus [10]): 17 s | Activity (Rattus norvegicus [11]): 59.3 g | Activity (Rattus norvegicus [12]): 26.7 g | Efficacy (Mus musculus [3]): 0% | Activity (Rattus norvegicus [13]): 56.9 g | Activity (Rattus norvegicus [15]): 32 g | Latency (Mus musculus [16]): 17.4 s | Latency (Mus musculus [18]): 18.7 s

COc1ccc(CCNC2CCN(CCCC(c3ccc(F)cc3)c3ccc(F)cc3)CC2)cc1OC.Cl
Efficacy (Mus musculus [3]): 51% | Latency (Mus musculus [5]): 21.5 s | Latency (Mus musculus [6]): 16.3 s | Latency (Mus musculus [7]): 16.6 s

CCCCNC1CCN(CCCC(C#N)(c2ccc(OC)c(OC)c2)C(C)C)CC1.Cl (stereo not drawn)
Activity (Rattus norvegicus [8]): 59.1 g | Activity (Rattus norvegicus [9]): 47.3 g | Latency (Mus musculus [10]): 18.7 s | Activity (Rattus norvegicus [11]): 59.2 g | Activity (Rattus norvegicus [12]): 43.5 g | Efficacy (Mus musculus [3]): 59% | Activity (Rattus norvegicus [13]): 57.3 g | Activity (Rattus norvegicus [15]): 38.6 g | Latency (Mus musculus [16]): 21.3 s | Latency (Mus musculus [18]): 23.1 s

COc1ccc(C(C#N)(CCCN2CCC(NCCOc3ccccc3)CC2)C(C)C)cc1OC.O=C(O)C(=O)O (stereo not drawn)
Latency (Mus musculus [34]): 22.3 s | Activity (Rattus norvegicus [25]): 60.6 g | Activity (Rattus norvegicus [26]): 58.3 g | Latency (Mus musculus [35]): 18.9 s | Activity (Rattus norvegicus [27]): 64.7 g | Activity (Rattus norvegicus [29]): 54.8 g | Activity (Rattus norvegicus [31]): 61.7 g | Efficacy (Mus musculus [3]): 61% | Latency (Mus musculus [36]): 20.8 s | IC50 [14]: 0.7 µM | IC50 [17]: 0.4 µM | Activity (Rattus norvegicus [33]): 59.5 g

COc1ccc(CCNC2CCN(Cc3ccccc3)CC2)cc1OC.Cl
Latency (Mus musculus [34]): 15.5 s | Latency (Mus musculus [35]): 15.3 s | Efficacy (Mus musculus [3]): 0% | Latency (Mus musculus [36]): 16.7 s
